Data from ChEMBL document CHEMBL4706495, “A novel class of small molecule inhibitors with radioprotective properties” (Eur J Med Chem, 2020).
Active and inactive are the calls of the source. The calls are words filed in the database; no cut-off is given here.

What was measured:
Jurkat [1] = test: Cytotoxicity against human Jurkat cells assessed as cell viability at 10 uM measured after 48 hrs by WST-1 assay relative to control; format: functional; details: read-out: Activity
Summary of the method: (§1)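 Ten-line human panel (9 cancer, 1 non-cancerous). Cells were seeded at a pre-established optimal density (500–30 × 10³ per well) and settled overnight. Compounds came from 10 mM DMSO stocks and were tested at two concentrations. WST-1 readout followed the manufacturer's protocol at the end of cultivation. Viability is expressed as % of untreated control cells, mean of three independent experiments.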

MOLT-4 [2] = test: Cytotoxicity against human MOLT-4 cells assessed as cell viability at 10 uM measured after 48 hrs by WST-1 assay relative to control; format: functional; details: read-out: Activity; summary of the method: as §1
A549 [3] = test: Cytotoxicity against human A549 cells assessed as cell viability at 10 uM measured after 48 hrs by WST-1 assay relative to control; format: functional; details: read-out: Activity; summary of the method: as §1
HT-29 [4] = test: Cytotoxicity against human HT-29 cells assessed as cell viability at 10 uM measured after 48 hrs by WST-1 assay relative to control; format: functional; details: read-out: Activity; summary of the method: as §1
PANC-1 [5] = test: Cytotoxicity against human PANC-1 cells assessed as cell viability at 10 uM measured after 48 hrs by WST-1 assay relative to control; format: functional; details: read-out: Activity; summary of the method: as §1
A2780 [6] = test: Cytotoxicity against human A2780 cells assessed as cell viability at 10 uM measured after 48 hrs by WST-1 assay relative to control; format: functional; details: read-out: Activity; summary of the method: as §1
HeLa [7] = test: Cytotoxicity against human HeLa cells assessed as cell viability at 10 uM measured after 48 hrs by WST-1 assay relative to control; format: functional; details: read-out: Activity; summary of the method: as §1
MCF7 [8] = test: Cytotoxicity against human MCF7 cells assessed as cell viability at 10 uM measured after 48 hrs by WST-1 assay relative to control; format: functional; details: read-out: Activity; summary of the method: as §1
SAOS-2 [9] = test: Cytotoxicity against human SAOS-2 cells assessed as cell viability at 10 uM measured after 48 hrs by WST-1 assay relative to control; format: functional; details: read-out: Activity; summary of the method: as §1
[10] = Cytotoxicity against human MRC5 cells assessed as cell viability at 10 uM measured after 48 hrs by WST-1 assay relative to control; format: cell-based; details: read-out: Activity; summary of the method: as §1
Jurkat [11] = test: Cytotoxicity against human Jurkat cells assessed as cell viability at 100 uM measured after 48 hrs by WST-1 assay relative to control; format: functional; details: read-out: Activity; summary of the method: as §1
MOLT-4 [12] = test: Cytotoxicity against human MOLT-4 cells assessed as cell viability at 100 uM measured after 48 hrs by WST-1 assay relative to control; format: functional; details: read-out: Activity; summary of the method: as §1
A549 [13] = test: Cytotoxicity against human A549 cells assessed as cell viability at 100 uM measured after 48 hrs by WST-1 assay relative to control; format: functional; details: read-out: Activity; summary of the method: as §1
HT-29 [14] = test: Cytotoxicity against human HT-29 cells assessed as cell viability at 100 uM measured after 48 hrs by WST-1 assay relative to control; format: functional; details: read-out: Activity; summary of the method: as §1
PANC-1 [15] = test: Cytotoxicity against human PANC-1 cells assessed as cell viability at 100 uM measured after 48 hrs by WST-1 assay relative to control; format: functional; details: read-out: Activity; summary of the method: as §1
A2780 [16] = test: Cytotoxicity against human A2780 cells assessed as cell viability at 100 uM measured after 48 hrs by WST-1 assay relative to control; format: functional; details: read-out: Activity; summary of the method: as §1
HeLa [17] = test: Cytotoxicity against human HeLa cells assessed as cell viability at 100 uM measured after 48 hrs by WST-1 assay relative to control; format: functional; details: read-out: Activity; summary of the method: as §1
MCF7 [18] = test: Cytotoxicity against human MCF7 cells assessed as cell viability at 100 uM measured after 48 hrs by WST-1 assay relative to control; format: functional; details: read-out: Activity; summary of the method: as §1
SAOS-2 [19] = test: Cytotoxicity against human SAOS-2 cells assessed as cell viability at 100 uM measured after 48 hrs by WST-1 assay relative to control; format: functional; details: read-out: Activity; summary of the method: as §1
[20] = Cytotoxicity against human MRC5 cells assessed as cell viability at 100 uM measured after 48 hrs by WST-1 assay relative to control; format: cell-based; details: read-out: Activity; summary of the method: as §1
A549 [21] = test: Cytotoxicity against human A549 cells assessed as reduction in cell viability incubated for 24 hrs by MTT assay; format: functional, cell-based; details: A549, 24 h
Summary of the method: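 A-549 cells in DMEM with 10% FBS and 1% penicillin-streptomycin were attached overnight. Compounds were prepared in PBS and serially diluted in DMEM, then incubated 24 h. Viability was read by colorimetric MTT reduction against an untreated control on each plate (100%). IC50 came from four-parameter nonlinear regression of the log concentration-response curve, mean ± SEM. MTC is the highest concentration not differing from control (t-test).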

A549 [22] = test: Cytotoxicity against human A549 cells assessed as maximum tolerated concentration incubated for 24 hrs by MTT assay; format: functional
Summary of the method: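 A-549 cells in DMEM with 10% FBS and 1% penicillin-streptomycin, left to attach overnight. Compounds made up in PBS, serially diluted in DMEM, incubated 24 h, then viability read by MTT reduction against untreated controls on each plate. MTC taken as the highest concentration showing no significant difference from non-treated control (t-test).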

MOLT-4 [23] = test: Radioprotective activity against gamma irradiation-induced apoptosis in human MOLT-4 cells assessed as viable cells at 100 uM pretreated with compound for 1 hr followed by gamma irradiation and measured after 24 hrs by annexinV/propidium iodide staining based flow cytometry (reference value: 40 %); format: functional; details: MOLT-4, light or radiation study, time 25 hrs, read-out: Activity
[24] = Toxicity in C57Bl/6 mouse assessed as mouth death at 100 mg/kg, ip measured after 30 days; format: organism-based; details: in vivo, 720 h, time 30 day
Summary of the method: (§2)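 Safety in C57Bl/6 mice (27 ± 3 g) given a single 100 mg/kg i.p. injection without irradiation. Deaths, adverse effects and body weight followed over 30 days against an untreated control group. Weight reported as change from day 0.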

[25] = Toxicity in C57Bl/6 mouse assessed as adverse effects at 100 mg/kg, ip measured after 30 days; format: organism-based; details: in vivo, 720 h, time 30 day; summary of the method: as §2
[26] = Toxicity in C57Bl/6 mouse assessed as average body weight at 100 mg/kg, ip and measured immediately (reference value: 26.3 +/- 2.4 g); format: organism-based; details: in vivo
[27] = Toxicity in C57Bl/6 mouse assessed as average body weight at 100 mg/kg, ip measured after 30 days (reference value: 27 +/ 3.2 g); format: organism-based; details: in vivo, 720 h, time 30 day
[28] = Toxicity in C57Bl/6 mouse assessed as change in body weight at 100 mg/kg, ip measured after 30 days (reference value: 103 +/- 12 %); format: organism-based; details: in vivo, 720 h, time 30 day
Mus musculus [29] = test: Radioprotective activity in C57Bl/6 mouse assessed as median survival time at 100 mg/kg, ip administered 5 min prior to gamma-irradation at 8.5 Gy and measured after 30 days (reference value: 12 days); format: functional
Mus musculus [30] = test: Radioprotective activity in C57Bl/6 mouse assessed as average body weight at 100 mg/kg, ip administered 5 min prior to gamma-irradation at 8.5 Gy and measured immediately (reference value: 25.4 +/- 2.6 g); format: functional
Mus musculus [31] = test: Radioprotective activity in C57Bl/6 mouse assessed as average body weight at 100 mg/kg, ip administered 5 min prior to gamma-irradation at 8.5 Gy and measured after 30 days; format: functional
Mus musculus [32] = test: Radioprotective activity in C57Bl/6 mouse assessed as body weight gain at 100 mg/kg, ip administered 5 min prior to gamma-irradation at 8.5 Gy measured after 30 days relative to control; format: functional
Mus musculus [33] = test: Radioprotective activity in C57Bl/6 mouse assessed as increase in absolute B-lymphocytes at 100 mg/kg, ip pretreated with compound for 5 min followed by gamma irradiation at 8.5 Gy and measured after 12 to 30 days by flow cytometry; format: functional, organism-based
Summary of the method: (§3)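 C57Bl/6 mice receive 100 mg/kg i.p. 5 min before a single 8.5 Gy ⁶⁰Co γ dose. At 7, 12 and 30 days post-irradiation, 100 µl peripheral blood is stained with anti-CD3ε, CD19 and NK1.1 antibodies for 30 min at 4 °C in the dark. Samples are washed twice and analysed by flow cytometry for T, B and NK cells. Mean ± SEM.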

Mus musculus [34] = test: Radioprotective activity in C57Bl/6 mouse assessed as increase in absolute T-lymphocytes at 100 mg/kg, ip pretreated with compound for 5 min followed by gamma irradiation at 8.5 Gy and measured after 12 to 30 days by flow cytometry; format: functional, organism-based; summary of the method: as §3
Mus musculus [35] = test: Radioprotective activity in C57Bl/6 mouse assessed as increase in absolute NK population at 100 mg/kg, ip pretreated with compound for 5 min followed by gamma irradiation at 8.5 Gy and measured after 12 to 30 days by flow cytometry; format: functional, organism-based; summary of the method: as §3
Mus musculus [36] = test: Radioprotective activity in C57Bl/6 mouse assessed as increase in absolute B-lymphocytes at 100 mg/kg, ip pretreated with compound for 5 min followed by gamma irradiation at 8.5 Gy and measured after 30 days by flow cytometry; format: functional, organism-based; summary of the method: as §3
Mus musculus [37] = test: Radioprotective activity in C57Bl/6 mouse assessed as increase in absolute T-lymphocytes at 100 mg/kg, ip pretreated with compound for 5 min followed by gamma irradiation at 8.5 Gy and measured after 30 days by flow cytometry; format: functional, organism-based; summary of the method: as §3
Mus musculus [38] = test: Radioprotective activity in C57Bl/6 mouse assessed as increase in absolute NK population at 100 mg/kg, ip pretreated with compound for 5 min followed by gamma irradiation at 8.5 Gy and measured after 30 days by flow cytometry; format: functional, organism-based; summary of the method: as §3

SMILES | viability at 10 µM (Jurkat [1]) [%] | viability at 10 µM (MOLT-4 [2]) [%] | viability at 10 µM (A549 [3]) [%] | viability at 10 µM (HT-29 [4]) [%] | viability at 10 µM (PANC-1 [5]) [%] | viability at 10 µM (A2780 [6]) [%] | viability at 10 µM (HeLa [7]) [%] | viability at 10 µM (MCF7 [8]) [%] | viability at 10 µM (SAOS-2 [9]) [%] | viability at 48 h, 10 µM [10] [%] | viability at 100 µM (Jurkat [11]) [%] | viability at 100 µM (MOLT-4 [12]) [%] | viability at 100 µM (A549 [13]) [%] | viability at 100 µM (HT-29 [14]) [%] | viability at 100 µM (PANC-1 [15]) [%] | viability at 100 µM (A2780 [16]) [%] | viability at 100 µM (HeLa [17]) [%] | viability at 100 µM (MCF7 [18]) [%] | viability at 100 µM (SAOS-2 [19]) [%] | viability at 48 h, 100 µM [20] [%] | further results
COc1cc([N+](=O)[O-])ccc1OCC(O)CN1CCN(CCO)CC1 (stereo not given) | 101 | 92 | 93 | 99 | 92 | 99 | 101 | 103 | 103 | 97 | 92 | 99 | 105 | 111 | 105 | 95 | 108 | 98 | 94 | 97 | IC50 (A549 [21]): 4.45 mM; MTD (A549 [22]): 0.78 mM; viability at 100 µM (MOLT-4 [23]): 59%; Activity [24]: Non-Toxic; Activity [25]: Non-Toxic; Activity [26]: 27.8 g; Activity [27]: 28.5 g; Activity [28]: 103%; MST (Mus musculus [29]): 11 days; Activity (Mus musculus [30]): 26.1 g; Activity (Mus musculus [31]): 26.5 g; Activity (Mus musculus [32]): 101%; Activity (Mus musculus [33]): Active; Activity (Mus musculus [34]): Active; Activity (Mus musculus [35]): Active
COc1ccccc1OCC(O)CN1CCN(CCO)CC1 (stereo not given) | 106 | 100 | 91 | 93 | 100 | 100 | 93 | 99 | 106 | 90 | 86 | 76 | 109 | 143 | 115 | 78 | 99 | 95 | 82 | 109 | IC50 (A549 [21]): 9.27 mM; MTD (A549 [22]): 1.56 mM; viability at 100 µM (MOLT-4 [23]): 59%; Activity [24]: Non-Toxic; Activity [25]: Non-Toxic; Activity [26]: 27.9 g; Activity [27]: 28.5 g; Activity [28]: 102%; MST (Mus musculus [29]): 13 days; Activity (Mus musculus [30]): 26.8 g; Activity (Mus musculus [31]): 27.6 g; Activity (Mus musculus [32]): 102%; Activity (Mus musculus [36]): Active; Activity (Mus musculus [37]): Active; Activity (Mus musculus [38]): Active
